Measured values from ChEMBL document CHEMBL3352584, “Novel DNA gyrase inhibiting spiropyrimidinetriones with a benzisoxazole scaffold: SAR and in vivo characterization” (J Med Chem, 2014).
Values after ≈ are worked out from the molar mass of the structure shown.

Tests used:
[1] = AUC in Wistar Hannover rat at 750 mg/kg, po dosed once daily for 14 days measured on day 14; type: ADME, organism-based; design: dose 750 mg/kg, route oral; settings: plasma
Method in brief: (§1)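 Wistar Hannover rats, 2 males and 2 females per dose, dosed orally once daily for 14 days at 250, 500 or 750 mg/kg/day. Vehicle was 0.2 M meglumine/20% hydroxypropyl-β-cyclodextrin. Blood was sampled on day 14 and exposure measured in blood. Animals were killed after sampling without necropsy.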

Staphylococcus aureus [2] = test: Inhibition of RNA synthesis in methicillin-sensitive Staphylococcus aureus by [3H]-uridine incorporation assay; type: functional, organism-based
Staphylococcus aureus [3] = test: Antimicrobial activity against Staphylococcus aureus 2375 harboring GyrA S84L mutant, GyrB R144A mutant and ParC S80Y/E84G/V693M mutant and ParE N141S mutant by broth microdilution method; type: functional
Staphylococcus aureus [4] = test: Antimicrobial activity against methicillin-sensitive Staphylococcus aureus ARC516 infected in immunocompetant mouse administered as single ip dose starting 2 hrs after infection; type: functional, organism-based
Staphylococcus aureus [5] = test: Inhibition of cell wall biosynthesis in methicillin-sensitive Staphylococcus aureus by [14C]-N-acetylglucosamine incorporation assay; type: functional, organism-based
[6] = target: DNA topoisomerase 2-alpha (Homo sapiens, UniProt P11388); test: Inhibition of human topoisomerase 2alpha
Sequence of DNA topoisomerase 2-alpha (P11388 whole entry): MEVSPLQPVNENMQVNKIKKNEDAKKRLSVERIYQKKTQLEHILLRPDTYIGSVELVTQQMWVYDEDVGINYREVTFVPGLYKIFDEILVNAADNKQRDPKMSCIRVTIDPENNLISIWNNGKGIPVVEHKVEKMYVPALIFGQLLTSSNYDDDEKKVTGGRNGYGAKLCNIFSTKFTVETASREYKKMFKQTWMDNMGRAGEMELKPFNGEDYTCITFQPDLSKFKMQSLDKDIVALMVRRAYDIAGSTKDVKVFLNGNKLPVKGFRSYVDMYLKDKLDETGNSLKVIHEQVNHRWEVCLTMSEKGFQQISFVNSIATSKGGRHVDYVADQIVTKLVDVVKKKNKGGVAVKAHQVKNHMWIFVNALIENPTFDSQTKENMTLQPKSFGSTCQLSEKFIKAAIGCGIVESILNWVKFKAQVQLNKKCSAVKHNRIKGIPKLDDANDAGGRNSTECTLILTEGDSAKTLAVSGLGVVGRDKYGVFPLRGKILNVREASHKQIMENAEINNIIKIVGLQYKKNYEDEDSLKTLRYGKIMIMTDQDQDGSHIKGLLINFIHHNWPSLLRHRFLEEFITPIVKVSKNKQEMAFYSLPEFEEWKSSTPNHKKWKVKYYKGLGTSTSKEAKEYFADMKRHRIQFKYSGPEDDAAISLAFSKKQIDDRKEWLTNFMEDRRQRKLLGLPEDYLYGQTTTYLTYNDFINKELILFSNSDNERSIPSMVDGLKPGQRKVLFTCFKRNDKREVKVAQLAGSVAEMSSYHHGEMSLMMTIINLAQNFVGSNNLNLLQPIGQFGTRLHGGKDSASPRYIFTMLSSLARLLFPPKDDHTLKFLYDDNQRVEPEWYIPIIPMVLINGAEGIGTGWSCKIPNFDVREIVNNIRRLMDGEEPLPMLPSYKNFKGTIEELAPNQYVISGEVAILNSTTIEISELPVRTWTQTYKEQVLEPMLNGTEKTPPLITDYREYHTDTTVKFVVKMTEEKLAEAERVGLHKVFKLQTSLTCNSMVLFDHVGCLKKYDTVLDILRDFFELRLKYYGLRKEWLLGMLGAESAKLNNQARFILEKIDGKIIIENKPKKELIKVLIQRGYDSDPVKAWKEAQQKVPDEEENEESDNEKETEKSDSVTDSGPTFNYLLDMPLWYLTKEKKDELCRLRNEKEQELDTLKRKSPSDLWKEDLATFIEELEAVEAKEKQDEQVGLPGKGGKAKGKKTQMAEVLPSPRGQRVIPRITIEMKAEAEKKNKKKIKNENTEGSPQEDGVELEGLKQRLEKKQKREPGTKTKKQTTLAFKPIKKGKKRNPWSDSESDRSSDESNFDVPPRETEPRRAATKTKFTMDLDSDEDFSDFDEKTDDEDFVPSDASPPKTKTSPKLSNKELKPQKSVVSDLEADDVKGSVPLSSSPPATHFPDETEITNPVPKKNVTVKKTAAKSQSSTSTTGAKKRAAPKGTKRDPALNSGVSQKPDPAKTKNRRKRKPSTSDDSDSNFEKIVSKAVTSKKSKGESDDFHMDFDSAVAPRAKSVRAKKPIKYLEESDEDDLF

[7] = Fraction unbound in rat plasma at 10 uM after 16 hrs by LC-MS/MS analysis; type: ADME, cell-free
Method in brief: (§2)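 Compound at 10 μM in human, rat or mouse plasma, equilibrium dialysis against buffer at 37 °C for 16 h. Buffer and plasma concentrations measured by LC-MS/MS, and the free fraction taken from their ratio.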

DNA gyrase = DNA gyrase (Escherichia coli, UniProt P0AES4+P0AES6); test: Inhibition of Escherichia coli DNA gyrase using fluorescence-tagged DNA by fluorescenct polarization assay; type: protein-complex assay
Method in brief: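 E. coli DNA gyrase supercoiling assay. The read-out was differential binding of a fluorescence-tagged DNA to relaxed versus supercoiled DNA, giving IC50.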

Escherichia coli [8] = test: Antimicrobial activity against Escherichia coli by broth microdilution method; type: functional
Method in brief: (§3)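 Broth microdilution following CLSI guidelines. Values under 12.5 μM are averages of three or more replicates.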

Staphylococcus aureus [9] = test: Antimicrobial activity against methicillin-sensitive Staphylococcus aureus by broth microdilution method; type: functional; method in brief: as §3
Staphylococcus aureus [10] = test: Antimicrobial activity against wild-type Staphylococcus aureus 516 by broth microdilution method; type: functional; method in brief: as §3
Staphylococcus aureus [11] = test: Antimicrobial activity against methicillin-sensitive Staphylococcus aureus ARC516 infected in immunosupressed mouse assessed as reduction in CFU at AUC of 120 ug.hr/mL compound administered as single ip dose starting 2 hrs after infection relative to untreated control; type: functional
Method in brief: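 Mice were made neutropenic with IP cyclophosphamide, 150 mg/kg at day −4 and 100 mg/kg at day −1. CD-1 thighs were then infected with mid-log S. aureus ARC516 (target 5 × 10⁵ CFU). Groups of five received IP compound in DMA:TEG:saline 40/40/20%, starting 2 h post-infection, alongside vehicle controls. At 24 h after treatment start, thigh homogenates were plated on tryptic soy agar (37 °C, overnight) for CFU/g.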

[12] = Clearance in rat at 3 mg/kg, iv or at 10 mg/kg, po by LC-MS/MS method; type: ADME, organism-based; settings: in vivo
Method in brief: (§4)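 Male mice (CD-1) or male Wistar Hannover rats, three per experiment, given a 15 min iv infusion at 3 mg/kg or oral dosing at 10 mg/kg. Vehicle was DMA:TEG:saline 40/40/20 for mice and meglumine/cyclodextrin for rats. Serial jugular blood was taken over 0–24 h, plasma analysed by LC-MS/MS, and a noncompartmental analysis used. Mean values are given.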

[13] = Toxicity in po dosed Wistar Hannover rat administered administered once daily for 14 days; type: organism-based; settings: in vivo
Method in brief: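 Repeat-dose oral study in Wistar Hannover rats, three males and three females per group, dosed once daily for 14 days at 0, 250, 500 or 750 mg/kg/day and necropsied on day 15. Endpoints were clinical signs, body weight, food intake, temperature, hematology, plasma chemistry, toxicokinetics, and gross and microscopic pathology.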

[14] = Fraction unbound in mouse plasma at 10 uM after 16 hrs by LC-MS/MS analysis; type: ADME, cell-free; method in brief: as §2
[15] = AUC in Wistar Hannover rat at 250 mg/kg, po dosed once daily for 14 days measured on day 14; type: ADME, organism-based; design: dose 250 mg/kg, route oral; settings: plasma; method in brief: as §1
[16] = Cmax in Wistar Hannover rat at 250 mg/kg, po dosed once daily for 14 days measured on day 14; type: ADME, organism-based; design: dose 250 mg/kg, route oral; settings: in vivo; method in brief: as §1
Streptococcus pneumoniae [17] = test: Antimicrobial activity against wild-type Streptococcus pneumoniae 548 by broth microdilution method; type: functional; method in brief: as §3
[18] = Cmax in Wistar Hannover rat at 750 mg/kg, po dosed once daily for 14 days measured on day 14; type: ADME, organism-based; design: dose 750 mg/kg, route oral; settings: in vivo; method in brief: as §1
Escherichia coli [19] = test: Antimicrobial activity against tolC-deficient Escherichia coli by broth microdilution method; type: functional; method in brief: as §3
[20] = Fraction unbound in human plasma at 10 uM after 16 hrs by LC-MS/MS analysis; type: ADME, cell-free; method in brief: as §2
Streptococcus pneumoniae [21] = test: Antimicrobial activity against Streptococcus pneumoniae by broth microdilution method; type: functional; method in brief: as §3
Staphylococcus aureus [22] = test: Antimicrobial activity against methicillin-resistant and quinolone-resistant Staphylococcus aureus by broth microdilution method; type: functional; method in brief: as §3
Rattus norvegicus [23] = test: fCmax in Wistar Hannover rat at 500 mg/kg, po dosed once daily for 14 days measured on day 14; type: ADME, organism-based; design: dose 500 mg/kg, route oral; settings: in vivo, 336 h
Rattus norvegicus [24] = test: Toxicity in Wistar Hannover rat at 1000 mg/kg, po administered as single dose; type: organism-based; design: dose 1000 mg/kg, route oral; settings: in vivo
Method in brief: (§5)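 Single-dose oral phase in groups of three male Wistar Hannover rats, at doses up to 1000 mg/kg. Vehicle was 0.2 M meglumine/20% hydroxypropyl-β-cyclodextrin.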

[25] = AUC in Wistar Hannover rat at 500 mg/kg, po dosed once daily for 14 days measured on day 14; type: ADME, organism-based; design: dose 500 mg/kg, route oral; settings: plasma; method in brief: as §1
Streptococcus pneumoniae [26] = test: Antimicrobial activity against Streptococcus pneumoniae 2800 harboring GyrB K143I/T172A mutant by broth microdilution method; type: functional
Staphylococcus aureus [27] = test: Antimicrobial activity against methicillin-sensitive Staphylococcus aureus ARC516 infected in mouse at 3 to 100 mg/kg/day, ip starting 2 hrs after infection; type: functional, organism-based
Method in brief: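 CD-1 mouse thighs infected with mid-log S. aureus ARC516 at a target inoculum of 5 × 10⁵ CFU. Groups of five received ip compound in DMA:TEG:saline 40/40/20, either q24h or q6h, from 2 h post-infection. Mice were killed 24 h after treatment start and thigh homogenates plated on tryptic soy agar (37 °C overnight) for CFU/g. Neutropenia was induced with ip cyclophosphamide, 150 mg/kg on day −4 and 100 mg/kg on day −1.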

[28] = Bioavailability in mouse at 3 mg/kg, iv or at 10 mg/kg, po by LC-MS/MS method; type: ADME, organism-based; settings: in vivo; method in brief: as §4
[29] = Cmax in Wistar Hannover rat at 500 mg/kg, po dosed once daily for 14 days measured on day 14; type: ADME, organism-based; design: dose 500 mg/kg, route oral; settings: in vivo; method in brief: as §1
Rattus norvegicus [30] = test: fAUC in Wistar Hannover rat at 500 mg/kg, po dosed once daily for 14 days measured on day 14; type: ADME, organism-based; design: dose 500 mg/kg, route oral; settings: in vivo, 336 h
[31] = Toxicity in po dosed Wistar Hannover rat administered as single dose; type: organism-based; settings: in vivo; method in brief: as §5
Streptococcus pneumoniae [32] = test: Antimicrobial activity against Streptococcus pneumoniae 2485 harboring GyrA S81F mutant, GyrB D160E/T329A mutant and ParC S79F mutant by broth microdilution method; type: functional
[33] = Clearance in mouse at 3 mg/kg, iv or at 10 mg/kg, po by LC-MS/MS method; type: ADME, organism-based; settings: in vivo; method in brief: as §4

Cc1noc2c(F)c3c(cc12)CC1(C(=O)NC(=O)NC1=O)[C@H]1[C@H](C)O[C@H](C)CN31
AUC at 336 h [1]: 4600 µM·h | IC50 (Staphylococcus aureus [2]): 5 µg/mL (≈ 12.4 µM) | MIC (Staphylococcus aureus [3]): 0.5 µg/mL (≈ 1.24 µM) | Activity (Staphylococcus aureus [4]): Dose-dependent effect | IC50 (Staphylococcus aureus [5]): 8 µg/mL (≈ 19.9 µM) | IC50 [6]: 50 µM | fraction unbound at 16 h, 10 µM [7]: 0.16 | IC50 (DNA gyrase): 0.29 µM | MIC (Escherichia coli [8]): 45 µM (≈ 18.1 µg/mL) | MIC (Staphylococcus aureus [9]): 1 µM (≈ 0.402 µg/mL) | MIC (Staphylococcus aureus [10]): 0.5 µg/mL (≈ 1.24 µM) | fold change (FC) (Staphylococcus aureus [11]): 3 | clearance [12]: 32 mL/min/kg | NOAEL at 336 h [13]: 500 mg/kg | fraction unbound at 16 h, 10 µM [14]: 0.19 | AUC at 336 h [15]: 2300 µM·h | Cmax [16]: 290 µM | MIC (Streptococcus pneumoniae [17]): 4 µg/mL (≈ 9.94 µM) | Cmax [18]: 487 µM | MIC (Escherichia coli [19]): ≤ 0.2 µM | fraction unbound at 16 h, 10 µM [20]: 0.094 | MIC (Streptococcus pneumoniae [21]): 8.8 µM (≈ 3.54 µg/mL) | MIC (Staphylococcus aureus [22]): 2 µM (≈ 0.805 µg/mL) | fCmax (Rattus norvegicus [23]): 70 µmol/L | Activity (Rattus norvegicus [24]): Toxic | AUC at 336 h [25]: 4400 µM·h | MIC (Streptococcus pneumoniae [26]): 4 µg/mL (≈ 9.94 µM) | Activity (Staphylococcus aureus [27]): Dose-dependent effect | bioavailability [28]: 58% | Cmax [29]: 440 µM | fAUC (Rattus norvegicus [30]): 700 µM·h | MTD [31]: ≤ 750 mg/kg | MIC (Streptococcus pneumoniae [32]): 2 µg/mL (≈ 4.97 µM) | clearance [33]: 38 mL/min/kg
